Assay [1] addresses T1, Stimulator of interferon genes protein (Mus musculus) (UniProt Q3TBT3).
T1 sequence (whole entry): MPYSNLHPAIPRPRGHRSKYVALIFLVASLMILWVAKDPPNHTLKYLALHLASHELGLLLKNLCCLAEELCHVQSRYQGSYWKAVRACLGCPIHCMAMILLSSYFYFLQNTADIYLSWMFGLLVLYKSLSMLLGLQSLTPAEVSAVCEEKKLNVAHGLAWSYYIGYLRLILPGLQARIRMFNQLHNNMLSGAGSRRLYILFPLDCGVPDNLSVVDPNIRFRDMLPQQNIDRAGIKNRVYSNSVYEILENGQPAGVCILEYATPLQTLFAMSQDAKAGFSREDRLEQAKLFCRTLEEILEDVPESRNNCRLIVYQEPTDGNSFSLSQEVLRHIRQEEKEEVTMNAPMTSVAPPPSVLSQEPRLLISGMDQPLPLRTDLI
Briefly: Agonist activity at STING in mouse J774 cells assessed as stimulation of IRF3 pathway measured after 20 hrs by luciferase reporter gene assay. The class given is cell-based. Summed up:
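J774-Dual reporter cells (stably carrying inducible NF-kB and IRF3 reporter constructs), 5×10^4 per well, given CDN at 1 µg/mL for 20 hours; IRF3 pathway activity read by luciferase assay.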
On the technique in general: In a reporter assay the amount or activity of a reporter protein is the signal.

Assay [2] relates to Mus musculus. The assay can be described thus: Antitumor activity against mouse B16-OVA cells implanted in mouse assessed as tumour regression in contralateral flank at 10 ug administered intratumorally on day 6, 9 and 12 post implantation. The class given is functional, cell-based. A digest of the protocol:
(§1)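 Mice (n=5 per group) implanted bilaterally with 1×10^5 B16-Ova cells; 10 µg CDN injected intratumorally into one flank only on days 6, 9 and 12 post implantation. Tumor regression followed in injected and contralateral untreated flanks; cure of both tumors recorded.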

For assay [3], the system named is Mus musculus. Briefly: Antitumor activity against mouse B16-OVA cells implanted in mouse assessed as higher number of mouse cured of tumors at 10 ug administered intratumorally on day 6, 9 and 12 post implantation. The assay is classed as functional, cell-based. Summed up: as §1
Assay [4] concerns Mus musculus. Briefly: Antitumor activity against mouse B16-OVA cells implanted in mouse assessed as tumour regression in injected flank at 10 ug administered intratumorally on day 6, 9 and 12 post implantation. The class given is functional, cell-based. A digest of the protocol:
as §1

The source made the active and inactive calls. The calls are words filed in the database; no cut-off is given here.

Take `Nc1ncnc2c1ccn2[C@@H]1O[C@@H]2CO[P@@](=O)(S)O[C@H]3[C@@H](O)[C@H](n4cnc5c(N)ncnc54)O[C@@H]3CO[P@](=O)(S)O[C@@H]1[C@@H]2O`: the result in assay [1] was Active.
Consider `Nc1ncnc2c1ccn2[C@@H]1O[C@@H]2CO[P@@](=O)(S)O[C@@H]3[C@H](O)[C@@H](CO[P@@](=O)(S)O[C@H]2[C@H]1O)O[C@H]3n1cnc2c(N)ncnc21`, for which the outcome (in the assay with Mus musculus [2]; in the assay on Mus musculus [3]; in assay [1]; in the assay with Mus musculus [4]) was Active.
On to `Nc1ncnc2c1ccn2[C@@H]1O[C@@H]2CO[P@](=O)(S)O[C@@H]3[C@H](O)[C@@H](CO[P@@](=O)(S)O[C@H]2[C@H]1O)O[C@H]3n1cnc2c(N)ncnc21`, for which the outcome in assay [1] was Active.
Still for that read-out and setting: the result for `Nc1ncnc2c1ccn2[C@@H]1O[C@@H]2CO[P@@](=O)(S)O[C@H]3[C@@H](O)[C@H](n4cnc5c(N)ncnc54)O[C@@H]3CO[P@@](=O)(S)O[C@@H]1[C@@H]2O` reads “Active”.
For the compound `Nc1ncnc2c1ncn2[C@@H]1O[C@@H]2CO[P@@](=O)(S)O[C@@H]3[C@H](O)[C@@H](CO[P@@](=O)(S)O[C@H]2[C@H]1F)O[C@H]3n1cnc2c(N)ncnc21`, the result (in the assay with Mus musculus [2]; in the assay on Mus musculus [3]; in assay [1]; in the assay on Mus musculus [4]) was Active.
With `Nc1ncnc2c1ncn2[C@@H]1O[C@@H]2CO[P@](=O)(S)O[C@@H]3[C@H](O)[C@@H](CO[P@@](=O)(S)O[C@H]2[C@H]1F)O[C@H]3n1cnc2c(N)ncnc21`, the outcome in assay [1] was Active.
Turning to `Nc1nc2c(ncn2[C@@H]2O[C@@H]3COP(=O)(O)O[C@H]4[C@@H](O)[C@H](n5cnc6c(N)ncnc65)O[C@@H]4COP(=O)(O)O[C@@H]2[C@@H]3O)c(=O)[nH]1`, the result in the assay on Mus musculus [2], with Mus musculus [3] and with Mus musculus [4] was Active.

Source of the values: ChEMBL document CHEMBL4396969, “Discovery of IACS-8803 and IACS-8779, potent agonists of stimulator of interferon genes (STING) with robust systemic antitumor efficacy” (Bioorg Med Chem Lett, 2019).
